Reference: ChEMBL document CHEMBL3243994, “Synthesis of medroxyprogesterone bromoacetate for affinity labeling” (J Med Chem, 1977)
Activity calls are given as the source filed them. The rule behind the calls is not given here.

Columns and labels:
[1] = tested on: Rattus norvegicus; assay: Termination of pregnancy in intact rat assessed as fetal resorption administered into uterine lumen on day 7 measured on day 14; format: functional, organism-based
[2] = biological target: 3-alpha-(or 20-beta)-hydroxysteroid dehydrogenase (Streptomyces exfoliatus) (UniProt P19992); assay: Inhibition of 20beta-hydroxy steroid dehydrogenase in Streptomyces hydrogenans assessed as half life of enzyme inactivation at 50 uM
Sequence of 3-alpha-(or 20-beta)-hydroxysteroid dehydrogenase (Streptomyces exfoliatus) (P19992 whole entry): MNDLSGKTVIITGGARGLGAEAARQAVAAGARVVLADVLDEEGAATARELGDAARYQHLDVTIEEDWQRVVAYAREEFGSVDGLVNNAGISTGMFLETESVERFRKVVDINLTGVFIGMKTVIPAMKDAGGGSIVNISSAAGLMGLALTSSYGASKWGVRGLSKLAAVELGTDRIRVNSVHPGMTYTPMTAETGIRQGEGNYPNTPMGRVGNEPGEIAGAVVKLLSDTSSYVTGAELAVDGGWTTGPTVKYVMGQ
Method in brief: (§1)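 20β-Hydroxy steroid dehydrogenase from Streptomyces hydrogenans (4.2×10^-7 M) in 0.05 M phosphate buffer, pH 7.0, with 15% glycerol, was incubated with the bromoacetate steroid at 5×10^-5 M at 25 °C. Remaining activity was followed over time as NADH-dependent cortisone reduction to assess time-dependent, irreversible inactivation. The inactivation half-life was taken from the rate of activity loss.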

[3] = biological target: 3-alpha-(or 20-beta)-hydroxysteroid dehydrogenase (Streptomyces exfoliatus) (UniProt P19992); assay: Time-dependent inhibition of 20beta-hydroxy steroid dehydrogenase in Streptomyces hydrogenans assessed as inhibition of […] at 50 uM; method in brief: as §1
[4] = tested on: Rattus norvegicus; assay: Progestational activity in 9-day old pregnant bilateral ovariectomized Sprague-Dawley albino rat assessed as unresorbed fetus at 0.074 mg, sc for 2 days beginning 3 hrs prior to overiectomy measured on day 12 in presence of 17beta-estradiol; format: functional, organism-based
Method in brief: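 Pregnant albino rats (Holtzman, day 9, 275–305 g) were used in a group of five. They received a subcutaneous steroid/17β-estradiol mixture in 0.2 mL sesame oil 3 h before bilateral ovariectomy and a second injection 12 h later, with nothing given afterwards. On day 12 the rats were sacrificed and autopsied, and the intact uteri removed to score the fetuses.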

[5] = tested on: Rattus norvegicus; assay: Progestational activity in 9-day old pregnant bilateral ovariectomized Sprague-Dawley albino rat assessed as viable fetus at 0.074 to 0.15 mg, sc for 3 days beginning 3 hrs prior to overiectomy measured on day 12 in presence of 17beta-estradiol; format: functional, organism-based
Method in brief: (§2)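 Albino rats (Holtzman), 9 days pregnant and weighing 275–305 g, were used in groups of five. They received subcutaneous steroid in 0.2 mL sesame oil together with 17β-estradiol, 3 h before bilateral ovariectomy. Injections were repeated every 12 h for 3 days. On day 12 the animals were killed, opened by a ventral longitudinal incision, and the intact uteri removed to examine the fetuses.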

[6] = biological target: 3-alpha-(or 20-beta)-hydroxysteroid dehydrogenase (Streptomyces exfoliatus) (UniProt P19992); assay: Irreversible inhibition of 20beta-hydroxy steroid dehydrogenase in Streptomyces hydrogenans assessed as inhibition of […] at 50 uM; method in brief: as §1
[7] = tested on: Rattus norvegicus; assay: Progestational activity in 9-day old pregnant bilateral ovariectomized Sprague-Dawley albino rat assessed as viable fetus at 0.055 to 0.11 mg, sc for 3 days beginning 3 hrs prior to overiectomy measured on day 12 in presence of 17beta-estradiol; format: functional, organism-based; method in brief: as §2
[8] = tested on: Rattus norvegicus; assay: Progestational activity in 9-day old pregnant bilateral ovariectomized Sprague-Dawley albino rat assessed as viable fetus at 1 mg, sc for 3 days beginning 3 hrs prior to overiectomy measured on day 12 in presence of 17beta-estradiol; format: functional, organism-based
Method in brief: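 Groups of five 9-day-pregnant albino rats (275–305 g) received sc injections in 0.2 mL sesame oil together with 17β-estradiol (0.1×10^-3 mg), starting 3 h before bilateral ovariectomy. Injections were repeated every 12 h for 3 days. On day 12 the animals were sacrificed and opened by longitudinal ventral incision, and the intact uteri were removed to examine the fetuses.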

CC(=O)[C@H]1CC[C@H]2[C@@H]3CCC4=CC(=O)CC[C@]4(C)[C@H]3[C@H](OC(=O)CBr)C[C@]12C
Activity [1]: Active

CC(=O)[C@H]1[C@H](OC(=O)CBr)C[C@H]2[C@@H]3CCC4=CC(=O)CC[C@]4(C)[C@H]3CC[C@@]21C
Activity [1]: Active | T1/2 [2]: 4 h

CC(=O)[C@@]1(OC(=O)CBr)CC[C@H]2[C@@H]3C[C@H](C)C4=CC(=O)CC[C@]4(C)[C@H]3CC[C@@]21C
inhibition [3]: Active | Activity [1]: inactive | Activity [4]: Active | T1/2 [2]: 15 h | Activity [5]: Active | inhibition [6]: Active

C[C@]12CC[C@H]3[C@@H](CCC4=CC(=O)CC[C@@H]43)[C@@H]1CC[C@@H]2OC(=O)CBr
Activity [1]: Active

CC(=O)O[C@]1(C(C)=O)CC[C@H]2[C@@H]3C[C@H](C)C4=CC(=O)CC[C@]4(C)[C@H]3CC[C@@]21C
Activity [7]: Active

CC(=O)[C@H]1CC[C@H]2[C@@H]3CCC4=CC(=O)CC[C@]4(C)[C@H]3CC[C@]12C
Activity [8]: Active
